Article PMC10650344 (RSC Medicinal Chemistry, 2023)
Converted amounts (≈) assume the structure as drawn.

Columns and labels:
[1] = system: differentiated SHSY-5Y cells; experiment: MTT cell viability; assay type: cell-based, human; conditions: 12.5–100 μg mL^−1, 24 h
Method in brief: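 Neuron-like cultures made by differentiating SH-SY5Y with 10 μM retinoic acid for 8 days, then 25 nM BDNF for 5 days. Cells incubated 24 h with test compound at 12.5–100 μg mL⁻¹. Controls: untreated cells, and cells given 1.0% Triton X-100. MTT (5 mg mL⁻¹ solution) added for 3 h at 37 °C, formazan dissolved in DMSO, absorbance read at 570 nm. Three independent experiments, mean ± SD.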

[2] = system: differentiated SHSY-5Y cells; experiment: Genotoxicity analysis by Hoechst 33258 fluorescent nuclear staining; assay type: cell-based, human; conditions: for genotoxic properties on the differentiated SHSY-5Y cells: 100 μg mL^−1; for Mean NA/1000 cells ± SD: 100 μg mL^−1, 24 h, nuclear abnormalities
Method in brief: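 SH-SY5Y differentiated with 10 μM retinoic acid for 8 days (medium refreshed every 2 days), then 25 nM BDNF for 5 days. Test compound applied for 24 h. Cells washed in PBS, fixed in 4% paraformaldehyde at 4 °C for 30 min, then stained with Hoechst 33258 (1 mM) for 5 min at room temperature. Micronuclei, lobbed and notched nuclei scored by fluorescence microscopy in 1000 cells per treatment, in triplicate.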

[3] = Experimental water solubility by HPLC; assay type: physicochemical
[4] = log P by shake-flask method; assay type: physicochemical; conditions: n-octanol/phosphate buffer solution (PBS), pH 7.4
Method in brief: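 Shake-flask partition. About 5 mg of test compound dissolved in 1 mL n-octanol and mixed with an equal volume of PBS, pH 7.4. Mixture inverted 200 times over 5 min, then left 30 min to separate. Each phase assayed by HPLC (C18, 250 × 4.6 mm, isocratic H₂O/ACN + 0.1% TFA, 1 mL min⁻¹). log P taken from the concentration ratio of unionized compound between the phases.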

Aβ1–42 aggregation = assay type: cell-based, human; conditions: Congo red staining, experimental AD model
Method in brief: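 Differentiated SH-SY5Y cells (retinoic acid, then BDNF) given 20 μM pre-fibrillised Aβ1–42 with test compound. Cells then fixed with 4% paraformaldehyde in PBS at 4 °C for 30 min and PBS-washed. Congo red (1 μM) added for 1 h in the dark, followed by three PBS washes. Bound dye extracted with DMSO, with absorbance read at 497 nm.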

[5] = system: differentiated SHSY-5Y cell cultures; assay type: cell-based, human; conditions: compound 50 μg mL^−1, Aβ1–42 20 μM, 24 h
Method in brief: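 AD model: SH-SY5Y cells differentiated with retinoic acid then BDNF, then exposed to 20 μM Aβ1–42 (fibrillised 24 h in medium). 10⁵ cells seeded; Aβ1–42 with or without test compound (25 or 50 μg mL⁻¹) for 24 h. Cells trypsinised 3 min at 37 °C, spun 500 × g 5 min, stained in binding buffer with Annexin V-FITC and propidium iodide 5 min at room temperature, then analysed by flow cytometry.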

What does the source list for Brc1ccc(-c2csc(/C=C/c3ccccc3)n2)cc1 [6e, (E)-4-(4-Bromophenyl)-2-styrylthiazole]?
cytotoxic effect on the differentiated SHSY-5Y cells (MTT cell viability) [1]: no cytotoxic effect; genotoxic properties on the differentiated SHSY-5Y cells [2]: did not enhance the genotoxic properties; Mean NA/1000 cells ± SD [2]: 0.017 NA/1000 cells; solubility [3]: 0.0175 µg/mL (≈ 0.0511 µM); logP [4]: 4.87

With COc1ccc(/C=C/c2nc(-c3ccc(OC)cc3)cs2)cc1 [6i, (E)-4-(4-Methoxyphenyl)-2-(4-methoxystyryl)thiazole] as the compound, how does the “cytotoxic effect on the differentiated SHSY-5Y cells (MTT cell viability)” value [1] read?
Its value is “no cytotoxic effect”.

And the “genotoxic properties on the differentiated SHSY-5Y cells” value [2]?
The value was “did not enhance the genotoxic properties”.

And the “Mean NA/1000 cells ± SD” value [2]?
The value was 0.017 NA/1000 cells.

What about the “preventive activity against Aβ1–42 aggregation” value (Aβ1–42 aggregation) of the same compound?
Its value is “over 80%”.

What about the “reduction of the apoptotic cell death ratio” value [5] of the same compound?
Its value is 30%.

And the solubility [3]?
Its solubility is 0.0719 µg/mL (≈ 0.222 µM).

And the logP [4]?
The logP was 4.18.
